Laboratory results taken from ChEMBL document CHEMBL1122917, “Vinblastin-23-oyl amino acid derivatives: chemistry, physicochemical data, toxicity, and antitumor activities against P388 and L1210 leukemias” (J Med Chem, 1985).

Columns and labels:
Assay type in all cases: functional
[1] = system: Mus musculus; assay: Percent increase in life span at dose 14 mg/kg/day in 10 mice implanted with P388 leukemia cell line
Method in brief: (§1)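 Female DBA2 mice inoculated iv on day 0 with 10^4 P388 cells; single iv treatment on day 1 with drug as sulfate salt in physiological saline. Survival followed; %ILS from all deaths and survivors as (T/C × 100) − 100, maximal MST 30 days; survivors counted on days 30 and 60. Most experiments confirmed three times.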

[2] = system: Mus musculus; assay: Number of survivors of DBA2 mice on 30th day after inoculation with L1210 leukemia cell line intravenously at a dose of 15 mg/kg/day; 0/10; conditions: route intravenous
[3] = system: Mus musculus; assay: Number of survivors on 60th day at dose 10 mg/kg/day in 10 mice implanted with P388 leukemia cell line
[4] = system: Mus musculus; assay: Number of survivors on 30th day at dose 7 mg/kg/day in 10 mice implanted with P388 leukemia cell line
[5] = system: Mus musculus; assay: Percent increase in life span at dose 7 mg/kg/day in 10 mice implanted with P388 leukemia cell line; method in brief: as §1
[6] = system: Mus musculus; assay: Number of survivors on 60th day at dose 14 mg/kg/day in 10 mice implanted with P388 leukemia cell line
[7] = system: Mus musculus; assay: Percent increase in life span at dose 12.5 mg/kg/day in 10 mice implanted with P388 leukemia cell line; method in brief: as §1
[8] = system: Mus musculus; assay: Percent increase in life span of DBA2 mice after inoculation with L1210 leukemia intravenously at a dose of 15 mg/kg per day; conditions: route intravenous
[9] = system: Mus musculus; assay: Number of survivors on 60th day at dose 7 mg/kg/day in 10 mice implanted with P388 leukemia cell line; method in brief: as §1
[10] = system: Mus musculus; assay: Number of survivors on 60th day at dose 17.5 mg/kg/day in 9 mice implanted with P388 leukemia cell line
[11] = system: Mus musculus; assay: Number of survivors on 60th day at dose 5 mg/kg/day in 10 mice implanted with P388 leukemia cell line
[12] = system: Mus musculus; assay: Number of survivors on 30th day at dose 14 mg/kg/day in 10 mice implanted with P388 leukemia cell line
[13] = system: Mus musculus; assay: Number of survivors on 30th day at dose 17.5 mg/kg/day in 9 mice implanted with P388 leukemia cell line
[14] = system: Mus musculus; assay: Number of survivors of DBA2 mice on 60th day after inoculation with L1210 leukemia cell line intravenously at a dose of 15 mg/kg/day; 0/10; conditions: route intravenous
[15] = system: Mus musculus; assay: Percent increase in life span at dose 4 mg/kg/day in 10 mice implanted with P388 leukemia cell line; conditions: Mus musculus, P388; method in brief: as §1
[16] = system: Mus musculus; assay: Number of survivors on 30th day at dose 12.5 mg/kg/day in 10 mice implanted with P388 leukemia cell line
[17] = system: Mus musculus; assay: Number of survivors on 30th day at dose 10 mg/kg/day in 10 mice implanted with P388 leukemia cell line
[18] = system: Mus musculus; assay: Number of survivors on 30th day at dose 4 mg/kg/day in 10 mice implanted with P388 leukemia cell line
[19] = system: Mus musculus; assay: Percent increase in life span at dose 5 mg/kg/day in 10 mice implanted with P388 leukemia cell line; method in brief: as §1
[20] = system: Mus musculus; assay: Percent increase in life span at dose 17.5 mg/kg/day in 10 mice implanted with P388 leukemia cell line
[21] = system: Mus musculus; assay: Percent increase in life span at dose 10 mg/kg/day in 10 mice implanted with P388 leukemia cell line; method in brief: as §1
[22] = system: Mus musculus; assay: Number of survivors on 30th day at dose 15 mg/kg/day in 10 mice implanted with P388 leukemia cell line
[23] = system: Mus musculus; assay: Number of survivors on 60th day at dose 15 mg/kg/day in 10 mice implanted with P388 leukemia cell line
[24] = system: Mus musculus; assay: Number of survivors on 60th day at dose 12.5 mg/kg/day in 10 mice implanted with P388 leukemia cell line
[25] = system: Mus musculus; assay: Number of survivors on 30th day at dose 5 mg/kg/day in 10 mice implanted with P388 leukemia cell line
[26] = system: Mus musculus; assay: Number of survivors on 60th day at dose 4 mg/kg/day in 10 mice implanted with P388 leukemia cell line
[27] = system: Mus musculus; assay: Percent increase in life span at dose 70 mg/kg/day in 10 mice implanted with P388 leukemia cell line; method in brief: as §1
[28] = system: Mus musculus; assay: Number of survivors on 60th day at dose 60 mg/kg/day in 10 mice implanted with P388 leukemia cell line; 2/10
[29] = system: Mus musculus; assay: Number of survivors on 30th day at dose 70 mg/kg/day in 10 mice implanted with P388 leukemia cell line; 0/10
[30] = system: Mus musculus; assay: Number of survivors on 30th day at dose 40 mg/kg/day in 10 mice implanted with P388 leukemia cell line; 1/10
[31] = system: Mus musculus; assay: Number of survivors on 30th day at dose 60 mg/kg/day in 10 mice implanted with P388 leukemia cell line; 3/10
[32] = system: Mus musculus; assay: Number of survivors on 60th day at dose 20 mg/kg/day in 10 mice implanted with P388 leukemia cell line; 0/10
[33] = system: Mus musculus; assay: Number of survivors on 60th day at dose 70 mg/kg/day in 10 mice implanted with P388 leukemia cell line; method in brief: as §1
[34] = system: Mus musculus; assay: Percent increase in life span at dose 20 mg/kg/day in 10 mice implanted with P388 leukemia cell line; method in brief: as §1
[35] = system: Mus musculus; assay: Percent increase in life span at dose 40 mg/kg/day in 10 mice implanted with P388 leukemia cell line; method in brief: as §1
[36] = system: Mus musculus; assay: Percent increase in life span at dose 60 mg/kg/day in 10 mice implanted with P388 leukemia cell line; method in brief: as §1
[37] = system: Mus musculus; assay: Number of survivors on 60th day at dose 50 mg/kg/day in 10 mice implanted with P388 leukemia cell line; 0/10
[38] = system: Mus musculus; assay: Number of survivors on 60th day at dose 40 mg/kg/day in 10 mice implanted with P388 leukemia cell line; 1/10
[39] = system: Mus musculus; assay: Percent increase in life span at dose 50 mg/kg/day in 10 mice implanted with P388 leukemia cell line; method in brief: as §1
[40] = system: Mus musculus; assay: Number of survivors on 30th day at dose 50 mg/kg/day in 10 mice implanted with P388 leukemia cell line; 1/10
[41] = system: Mus musculus; assay: Number of survivors on 30th day at dose 20 mg/kg/day in 10 mice implanted with P388 leukemia cell line; 0/10
[42] = system: Mus musculus; assay: Number of survivors of DBA2 mice on 30th day after inoculation with L1210 leukemia cell line intravenously at a dose of 9 mg/kg/day; 0/10; conditions: route intravenous
[43] = system: Mus musculus; assay: Number of survivors of DBA2 mice on 30th day after inoculation with L1210 leukemia cell line intravenously at a dose of 10 mg/kg/day; 0/10; conditions: route intravenous
[44] = system: Mus musculus; assay: Number of survivors on 60th day at dose 8 mg/kg/day in 10 mice implanted with P388 leukemia cell line; method in brief: as §1
[45] = system: Mus musculus; assay: Number of survivors of DBA2 mice on 60th day after inoculation with L1210 leukemia cell line intravenously at a dose of 9 mg/kg/day; 0/10; conditions: route intravenous
Method in brief: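 Female DBA₂ mice received 10⁴ L1210 cells iv on day 0. Compounds were given iv as sulfate salts in physiological saline, as a single dose on day 1 (mg/kg per day). Groups were 10 mice. Survivors were counted on day 60. Cells were maintained by ip passage in DBA₂ mice.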

[46] = system: Mus musculus; assay: Percent increase in life span of DBA2 mice after inoculation with L1210 leukemia intravenously at a dose of 9 mg/lg per day
[47] = system: Mus musculus; assay: Number of survivors on 60th day at dose 11 mg/kg/day in 10 mice implanted with P388 leukemia cell line
[48] = system: Mus musculus; assay: Number of survivors on 30th day at dose 8 mg/kg/day in 10 mice implanted with P388 leukemia cell line
[49] = system: Mus musculus; assay: Percent increase in life span at dose 6 mg/kg/day in 10 mice implanted with P388 leukemia cell line; method in brief: as §1
[50] = system: Mus musculus; assay: Percent increase in life span of DBA2 mice after inoculation with L1210 leukemia intravenously at a dose of 10 mg/lg per day
[51] = system: Mus musculus; assay: Number of survivors on 60th day at dose 6 mg/kg/day in 10 mice implanted with P388 leukemia cell line
[52] = system: Mus musculus; assay: Number of survivors on 30th day at dose 11 mg/kg/day in 10 mice implanted with P388 leukemia cell line
[53] = system: Mus musculus; assay: Percent increase in life span at dose 8 mg/kg/day in 10 mice implanted with P388 leukemia cell line; method in brief: as §1
[54] = system: Mus musculus; assay: Percent increase in life span at dose 11 mg/kg/day in 10 mice implanted with P388 leukemia cell line; method in brief: as §1
[55] = system: Mus musculus; assay: Number of survivors of DBA2 mice on 60th day after inoculation with L1210 leukemia cell line intravenously at a dose of 10 mg/kg/day; 0/10; conditions: route intravenous
[56] = system: Mus musculus; assay: Number of survivors on 30th day at dose 6 mg/kg/day in 10 mice implanted with P388 leukemia cell line

## CCOC(=O)[C@@H](NC(=O)[C@@]1(O)[C@H](O)[C@]2(CC)C=CCN3CC[C@@]4(c5cc([C@@]6(C(=O)OC)C[C@H]7C[N@](CCc8c6[nH]c6ccccc86)C[C@](O)(CC)C7)c(OC)cc5N(C)[C@@]14C)[C@@H]32)C(C)C
[1]
  ILS at 14 mg/kg/day: 108%
[2]
  Survivors: 0
[3]
  Survivors: 0
[4]
  Survivors: 0
[5]
  ILS at 7 mg/kg/day: 40%
[6]
  Survivors: 0
[7]
  ILS at 12.5 mg/kg/day: 82.6%
[8]
  ILS at 15 mg/kg/day: 67%
[9]
  Survivors: 0
[10]
  Survivors: 0
[11]
  Survivors: 0
[12]
  Survivors: 2
[13]
  Survivors: 0
[14]
  Survivors: 0
[15]
  ILS at 4 mg/kg/day: 13.5%
[16]
  Survivors: 2
[17]
  Survivors: 0
[18]
  Survivors: 1
[19]
  ILS at 5 mg/kg/day: 17.2%
[20]
  ILS at 17.5 mg/kg/day: 22.2%
[21]
  ILS at 10 mg/kg/day: 53.4%
[22]
  Survivors: 3
[23]
  Survivors: 2
[24]
  Survivors: 0
[25]
  Survivors: 0
[26]
  Survivors: 1

## CCOC(=O)[C@H](Cc1ccc(O)cc1)NC(=O)[C@@]1(O)[C@H](O)[C@]2(CC)C=CCN3CC[C@@]4(c5cc([C@@]6(C(=O)OC)C[C@H]7C[N@](CCc8c6[nH]c6ccccc86)C[C@](O)(CC)C7)c(OC)cc5N(C)[C@@]14C)[C@@H]32
[27]
  ILS at 70 mg/kg/day: 49.5%
[28]
  Survivors: 2
[29]
  Survivors: 0
[30]
  Survivors: 1
[31]
  Survivors: 3
[32]
  Survivors: 0
[33]
  Survivors: 0
[34]
  ILS at 20 mg/kg/day: 29.9%
[35]
  ILS at 40 mg/kg/day: 53.3%
[36]
  ILS at 60 mg/kg/day: 49.5%
[37]
  Survivors: 0
[38]
  Survivors: 1
[39]
  ILS at 50 mg/kg/day: 49.5%
[40]
  Survivors: 1
[41]
  Survivors: 0

## CCOC(=O)C(CC(C)C)NC(=O)[C@@]1(O)[C@H](O)[C@]2(CC)C=CCN3CC[C@@]4(c5cc([C@@]6(C(=O)OC)C[C@H]7CN(CCc8c6[nH]c6ccccc86)C[C@](O)(CC)C7)c(OC)cc5N(C)[C@@]14C)[C@@H]32 (stereo not given in full)
[1]
  ILS at 14 mg/kg/day: 30%
[42]
  Survivors: 0
[3]
  Survivors: 2
[6]
  Survivors: 0
[7]
  ILS at 12.5 mg/kg/day: > 146%
[43]
  Survivors: 0
[44]
  Survivors: 1
[45]
  Survivors: 0
[46]
  ILS: 27%
[12]
  Survivors: 2
[16]
  Survivors: 6
[17]
  Survivors: 7
[47]
  Survivors: 0
[48]
  Survivors: 2
[49]
  ILS at 6 mg/kg/day: 26.7%
[50]
  ILS: 29.4%
[51]
  Survivors: 0
[52]
  Survivors: 3
[53]
  ILS at 8 mg/kg/day: 46.5%
[21]
  ILS at 10 mg/kg/day: > 146%
[24]
  Survivors: 1
[54]
  ILS at 11 mg/kg/day: 155%
[55]
  Survivors: 0
[56]
  Survivors: 0
